The source of these data is ChEMBL document CHEMBL3813675, “Identification of potent and selective retinoic acid receptor gamma (RARγ) antagonists for the treatment of osteoarthritis pain using structure based drug design” (Bioorg Med Chem Lett, 2016).

Series [1] concerns the target T1, Retinoic acid receptor gamma (Homo sapiens) (UniProt P13631).
T1 sequence (whole entry): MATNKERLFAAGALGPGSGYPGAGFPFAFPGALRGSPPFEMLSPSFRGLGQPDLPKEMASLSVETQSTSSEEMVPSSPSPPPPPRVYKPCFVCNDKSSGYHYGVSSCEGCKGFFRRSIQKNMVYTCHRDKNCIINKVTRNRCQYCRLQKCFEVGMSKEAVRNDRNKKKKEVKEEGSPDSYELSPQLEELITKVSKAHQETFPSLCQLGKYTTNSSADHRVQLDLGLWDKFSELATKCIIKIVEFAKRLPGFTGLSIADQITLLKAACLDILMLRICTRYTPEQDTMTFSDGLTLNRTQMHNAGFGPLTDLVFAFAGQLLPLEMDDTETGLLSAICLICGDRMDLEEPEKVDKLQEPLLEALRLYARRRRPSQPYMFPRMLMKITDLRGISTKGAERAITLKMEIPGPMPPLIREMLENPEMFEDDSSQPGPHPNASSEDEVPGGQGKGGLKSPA
The experiment in a line: Antagonist activity at RARgamma-LBD (unknown origin) expressed in HEK-293 cells assessed as inhibition of ATRA induced Gal4/luciferase gene expression after 24 hrs. In kind it is cell-based. As to conditions: HEK293.

Series [2] deals with T1, Retinoic acid receptor gamma (Homo sapiens). The experiment in a line: Antagonist activity at RARgamma-LBD (unknown origin) expressed in HEK-293 cells assessed as inhibition of ATRA induced Gal4/luciferase gene expression after 24 hrs relative to ATRA. In kind it is cell-based. The note with it: HEK293.
Series [3] deals with T2, Retinoic acid receptor alpha/Retinoid X receptor alpha (Homo sapiens, UniProt P10276).
T2 sequence (P10276 whole entry): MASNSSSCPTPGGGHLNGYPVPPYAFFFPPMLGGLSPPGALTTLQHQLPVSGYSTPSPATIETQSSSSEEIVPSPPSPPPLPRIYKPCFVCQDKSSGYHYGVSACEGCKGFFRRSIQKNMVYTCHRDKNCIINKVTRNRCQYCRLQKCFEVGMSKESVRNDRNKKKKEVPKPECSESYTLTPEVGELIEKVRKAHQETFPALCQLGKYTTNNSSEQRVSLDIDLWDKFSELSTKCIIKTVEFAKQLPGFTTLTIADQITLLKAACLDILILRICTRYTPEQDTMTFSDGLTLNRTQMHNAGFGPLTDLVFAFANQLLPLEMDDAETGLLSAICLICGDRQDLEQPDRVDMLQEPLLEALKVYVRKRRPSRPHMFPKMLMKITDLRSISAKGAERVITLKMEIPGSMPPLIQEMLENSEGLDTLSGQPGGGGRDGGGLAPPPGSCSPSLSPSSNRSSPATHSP
T2 sequence (P19793 whole entry): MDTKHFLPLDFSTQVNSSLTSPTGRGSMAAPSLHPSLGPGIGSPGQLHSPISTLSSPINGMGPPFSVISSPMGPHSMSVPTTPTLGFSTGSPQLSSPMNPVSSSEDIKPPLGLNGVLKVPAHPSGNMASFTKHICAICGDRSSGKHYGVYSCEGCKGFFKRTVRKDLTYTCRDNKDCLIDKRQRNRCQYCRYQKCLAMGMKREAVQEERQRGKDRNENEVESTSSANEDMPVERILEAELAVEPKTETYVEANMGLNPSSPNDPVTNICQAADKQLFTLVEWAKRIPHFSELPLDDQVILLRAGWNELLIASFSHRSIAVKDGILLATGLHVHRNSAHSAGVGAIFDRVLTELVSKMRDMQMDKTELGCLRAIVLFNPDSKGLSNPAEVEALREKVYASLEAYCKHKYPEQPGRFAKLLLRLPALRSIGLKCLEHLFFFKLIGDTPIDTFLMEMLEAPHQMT
The experiment in a line: Displacement of [3H]-TTNPB from RARalpha/RXRalpha (unknown origin) expressed in baculovirus expression system by scintillation proximity assay. On the technique in general: Displacement assays read how much labelled ligand stays bound in the presence of the test substance.

Series [4] addresses T3, Retinoic acid receptor RXR-alpha/Retinoic acid receptor beta (Homo sapiens, UniProt P10826).
T3 sequence (P10826 whole entry): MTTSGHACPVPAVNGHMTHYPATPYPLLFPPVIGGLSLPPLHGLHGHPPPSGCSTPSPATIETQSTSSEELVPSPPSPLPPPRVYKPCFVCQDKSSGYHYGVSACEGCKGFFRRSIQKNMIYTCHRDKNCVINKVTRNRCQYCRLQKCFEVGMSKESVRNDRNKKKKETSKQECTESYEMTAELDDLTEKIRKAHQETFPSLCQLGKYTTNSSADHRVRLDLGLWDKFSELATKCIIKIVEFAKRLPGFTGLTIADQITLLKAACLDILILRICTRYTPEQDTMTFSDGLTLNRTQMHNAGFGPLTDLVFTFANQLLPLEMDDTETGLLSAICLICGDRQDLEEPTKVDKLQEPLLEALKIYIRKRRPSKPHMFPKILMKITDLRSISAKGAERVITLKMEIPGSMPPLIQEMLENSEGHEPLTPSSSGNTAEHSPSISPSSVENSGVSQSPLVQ
T3 sequence (P19793 whole entry): T2 sequence (P19793 whole entry)
The experiment in a line: Displacement of [3H]-TTNPB from RARbeta/RXRalpha (unknown origin) expressed in baculovirus expression system by scintillation proximity assay.

Series [5] concerns the target T4, Retinoic acid receptor RXR-alpha/gamma (Homo sapiens, UniProt P13631+P19793).
T4 sequence (P13631 whole entry): T1 sequence (whole entry)
T4 sequence (P19793 whole entry): T2 sequence (P19793 whole entry)
Nature of the series: Displacement of [3H]-TTNPB from RARgamma/RXRalpha (unknown origin) expressed in baculovirus expression system by scintillation proximity assay.

A short description of series [6]: Selectivity index, ratio of Ki for RARalpha/RXRalpha (unknown origin) to Ki for RARgamma/RXRalpha (unknown origin) expressed in baculovirus expression system. Further details: species or system Homo sapiens.
The species named for the next series is Homo sapiens. The experiment in a line: Selectivity index, ratio of Ki for RARbeta/RXRalpha (unknown origin) to Ki for RARgamma/RXRalpha (unknown origin) expressed in baculovirus expression system.
The nature of series [7]: Solubility of the compound in simulated intestinal fluid. In kind it is ADME.
Series [8] concerns the target T5, Retinoic acid receptor alpha (Homo sapiens, UniProt P10276).
T5 sequence (P10276 whole entry): T2 sequence (P10276 whole entry)
The experiment in a line: Antagonist activity at RARalpha-LBD (unknown origin) expressed in HEK-293 cells assessed as inhibition of ATRA induced Gal4/luciferase gene expression after 24 hrs. In kind it is cell-based, HEK293.

In series [9] the target is T6, Retinoic acid receptor beta (Homo sapiens) (UniProt P10826).
T6 sequence (whole entry): T3 sequence (P10826 whole entry)
The experiment in a line: Antagonist activity at RARbeta-LBD (unknown origin) expressed in HEK-293 cells assessed as inhibition of ATRA induced Gal4/luciferase gene expression after 24 hrs. In kind it is cell-based. The note with it: HEK293.

Series [10] in a line: Oral bioavailability in rat at 10 mg/kg measured up to 14 days. In kind it is ADME, organism-based. The note with it: in vivo.
Series [11] relates to Rattus norvegicus. The experiment in a line: Analgesic activity in MIA-induced osteoarthritis-like joint pain rat model assessed as reduction in differential weight bearing between contralateral and ipsilateral limbs administered on day 9 post MIA challenge as single oral dose. In kind it is functional. The note with it: 216 h. The procedure, abridged: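 Rats received a single intraarticular injection of mono-iodoacetate into one hind limb joint. Joint pain read as differential weight bearing between contralateral and ipsilateral limbs. Compound given as a single oral dose on the day of testing. ED50 derived from the dose-response.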

A short description of series [12]: AUC in rat at 0.72 mg/kg, po administered for 14 days. The note with it: in vivo. In kind it is ADME, organism-based.
The nature of series [13]: AUC in rat at 10 mg/kg, po administered for 14 days. In kind it is ADME, organism-based. As to conditions: in vivo.
Series [14] in a line: AUC in rat at 30 mg/kg, po administered for 14 days. In kind it is ADME, organism-based. The note with it: in vivo.
For series [15], the system named is Rattus norvegicus. The experiment in a line: Toxicity in rat assessed as testicular degeneration at 10 mg/kg, po administered for 14 days. In kind it is organism-based. The note with it: in vivo, 336 h.
The test system of series [16] is Rattus norvegicus. The experiment in a line: Toxicity in rat assessed as testicular degeneration at 30 mg/kg, po administered for 14 days. In kind it is organism-based. As to conditions: in vivo, 336 h.

Structures are written as SMILES.

Take `CC(C)(C)c1cc(-c2cc(-c3ccc(C(=O)O)cc3)nn2-c2ccc(C(=O)N3CCOCC3)cc2)cc(C(C)(C)C)c1`: the antagonist equilibrium constant (Kb) (in general, the equilibrium dissociation constant of an antagonist, usually derived from a functional assay) in series [1] is 7.2 nM. Further, the Imax in series [2] is above 100%. The Ki (usually a measure of affinity in units of concentration, obtained from inhibition or displacement) in series [3] is above 1700 nM; in series [4], above 2980 nM; in [5], 2.3 nM. Besides, the “Ratio Ki” value in series [6] is above 752; in the series listed under Homo sapiens it was above 1320.
With `CC(C)(C)c1cc(-c2cc(-c3ccc(C(=O)O)cc3)nn2-c2ccc(S(C)(=O)=O)cc2)cc(C(C)(C)C)c1`, the Kb in series [1] was found to be 13.5 nM. Further, the Imax in series [2] was above 100%. Further, the Ki in series [3] amounted to 461 nM; in series [4], 995 nM; in series [5] it was 4.4 nM. In addition, the “Ratio Ki” value is 106 in series [6] and 228 in the series filed under Homo sapiens. In addition, in series [7] (simulated gi fluid), the solubility (commonly the concentration that dissolves in the medium under given conditions) is below 0.1 µg/mL.
Take `CC1(C)CC=C(c2ccccc2)c2cc(/C=C/c3ccc(C(=O)O)cc3)ccc21`: in [1], the Kb is 18.5 nM. Further, the Imax in series [2] is above 100%. Also, the Ki in [3] came to 7.7 nM; in series [5], 17.3 nM.
Regarding `CC(C)(C)c1cc(-c2cc(-c3ccc(C(=O)O)cc3)nn2-c2ccc(C(N)=O)cc2)cc(C(C)(C)C)c1`, the Kb in series [1] was 14.7 nM. Further, the Imax in series [2] is 79%. The Ki was above 1700 nM in series [3], above 2980 nM in series [4] and 1.4 nM in [5]. In addition, the “Ratio Ki” value in [6] is above 1259; in the series filed under Homo sapiens, above 2210.
On to `CN1CCN(C(=O)c2ccc(-n3nc(-c4ccc(C(=O)O)cc4)cc3-c3cc(C(C)(C)C)cc(C(C)(C)C)c3)cc2)CC1`, for which the Kb in [1] was 7.1 nM; in [8], above 4440 nM; in [9], 1510 nM. For the same compound, the Imax in series [2] is above 100%. The Ki in series [3] was above 1700 nM; in series [4], above 2980 nM; in series [5], 1.1 nM. The “Ratio Ki” value in [6] was above 1560; in the series filed under Homo sapiens, above 2730. Also, the solubility in series [7] (simulated intestinal fluid, read-out: solubility) is above 1000 µg/mL. The bioavailability – broadly, the share of a dose that reaches the circulation, judged against a reference dose that is usually intravenous – in series [10] amounted to 26%. In the series with Rattus norvegicus [11], the ED50 (commonly the dose that gives a 50% effect, or the effect in half of the subjects) came out at 0.724 mg/kg. In addition, the AUC (in general, the area under the concentration-time curve, a measure of exposure) at 336 h in [12] was 154 ng·h/mL; in [13], 9100 ng·h/mL; in [14], 36800 ng·h/mL. Moreover, the Activity entry is given as “Non-toxic” with Rattus norvegicus [15] and “Toxic” with Rattus norvegicus [16].
`Cc1cc(-c2cc(-c3ccc(C(=O)O)cc3)nn2-c2ccc(S(C)(=O)=O)cc2)cc(C(C)(C)C)c1`: the Ki in series [3] worked out at 6.2 nM; in series [4], 10 nM; in series [5], 1.1 nM. Besides, the “Ratio Ki” value in [6] is 5.6.
The matching figures for `CC(C)c1cc(-c2cc(-c3ccc(C(=O)O)cc3)nn2-c2ccc(S(C)(=O)=O)cc2)cc(C(C)(C)C)c1`: 87 nM, 131 nM, 1.6 nM and 54.
For the compound `CN(C)C(=O)c1ccc(-n2nc(-c3ccc(C(=O)O)cc3)cc2-c2cc(C(C)(C)C)cc(C(C)(C)C)c2)cc1`, in [1], the Kb worked out at 21.3 nM. Also, in series [2], the Imax is above 100%. Further, the Ki in series [3] is above 1700 nM; in [4], above 2980 nM; in series [5], 2.2 nM. The “Ratio Ki” value was above 766 in series [6] and above 1340 in the series listed under Homo sapiens.
For the compound `CC(C)(C)c1cccc(-c2cc(-c3ccc(C(=O)O)cc3)nn2-c2ccc(S(C)(=O)=O)cc2)c1`, the Ki stood at 1.8 nM in series [3], 4.3 nM in series [4] and 1.1 nM in [5]. The “Ratio Ki” value in series [6] is given as 1.6.
Consider `CN(C)S(=O)(=O)c1ccc(-n2nc(-c3ccc(C(=O)O)cc3)cc2-c2cc(C(C)(C)C)cc(C(C)(C)C)c2)cc1`, for which the Kb in series [1] is 11.1 nM. The Imax in series [2] is above 100%. For the same compound, the values for the Ki in series [3], in series [4] and in series [5] were above 1700 nM, above 2980 nM and 4.1 nM, respectively. The “Ratio Ki” value in series [6] is above 414; in the series listed under Homo sapiens, above 725.
Regarding `CC1(C)CCC(C)(C)c2cc(-c3cc(-c4ccc(C(=O)O)cc4)nn3-c3ccc(S(C)(=O)=O)cc3)ccc21`, the Kb in series [1] came to 2.2 nM. Moreover, the Imax in series [2] was above 100%. For the same compound, the Ki in [3] worked out at 2.8 nM; in series [4] it was 5.2 nM; in series [5] it was 0.27 nM. Besides, the “Ratio Ki” value (in series [6]; in the series filed under Homo sapiens) was 10 throughout.
